According to ChEMBL document CHEMBL3817823 (J Med Chem, 2016):
Converted amounts (≈) assume the structure as drawn. The source made the active and inactive calls. The rule behind the calls is not given here.

Key:
[1] = biological target: Histone-lysine N-methyltransferase SUV39H1 (Homo sapiens) (UniProt O43463); experiment: Inhibition of SUV39H1 (unknown origin) at 1 to 50 uM by scintillation proximity assay
A2780 = experiment: Induction of apoptosis in human A2780 cells assessed as caspase 3/7 activation up to 20 uM after 2 days by […]; format: functional, cell-based
[2] = biological target: Histone-lysine N-methyltransferase NSD3 (Homo sapiens) (UniProt Q9BZ95); experiment: Inhibition of NSD3 (unknown origin) at 1 to 50 uM by TCA precipitation assay
Chain of Histone-lysine N-methyltransferase NSD3 (Homo sapiens) (Q9BZ95 whole entry): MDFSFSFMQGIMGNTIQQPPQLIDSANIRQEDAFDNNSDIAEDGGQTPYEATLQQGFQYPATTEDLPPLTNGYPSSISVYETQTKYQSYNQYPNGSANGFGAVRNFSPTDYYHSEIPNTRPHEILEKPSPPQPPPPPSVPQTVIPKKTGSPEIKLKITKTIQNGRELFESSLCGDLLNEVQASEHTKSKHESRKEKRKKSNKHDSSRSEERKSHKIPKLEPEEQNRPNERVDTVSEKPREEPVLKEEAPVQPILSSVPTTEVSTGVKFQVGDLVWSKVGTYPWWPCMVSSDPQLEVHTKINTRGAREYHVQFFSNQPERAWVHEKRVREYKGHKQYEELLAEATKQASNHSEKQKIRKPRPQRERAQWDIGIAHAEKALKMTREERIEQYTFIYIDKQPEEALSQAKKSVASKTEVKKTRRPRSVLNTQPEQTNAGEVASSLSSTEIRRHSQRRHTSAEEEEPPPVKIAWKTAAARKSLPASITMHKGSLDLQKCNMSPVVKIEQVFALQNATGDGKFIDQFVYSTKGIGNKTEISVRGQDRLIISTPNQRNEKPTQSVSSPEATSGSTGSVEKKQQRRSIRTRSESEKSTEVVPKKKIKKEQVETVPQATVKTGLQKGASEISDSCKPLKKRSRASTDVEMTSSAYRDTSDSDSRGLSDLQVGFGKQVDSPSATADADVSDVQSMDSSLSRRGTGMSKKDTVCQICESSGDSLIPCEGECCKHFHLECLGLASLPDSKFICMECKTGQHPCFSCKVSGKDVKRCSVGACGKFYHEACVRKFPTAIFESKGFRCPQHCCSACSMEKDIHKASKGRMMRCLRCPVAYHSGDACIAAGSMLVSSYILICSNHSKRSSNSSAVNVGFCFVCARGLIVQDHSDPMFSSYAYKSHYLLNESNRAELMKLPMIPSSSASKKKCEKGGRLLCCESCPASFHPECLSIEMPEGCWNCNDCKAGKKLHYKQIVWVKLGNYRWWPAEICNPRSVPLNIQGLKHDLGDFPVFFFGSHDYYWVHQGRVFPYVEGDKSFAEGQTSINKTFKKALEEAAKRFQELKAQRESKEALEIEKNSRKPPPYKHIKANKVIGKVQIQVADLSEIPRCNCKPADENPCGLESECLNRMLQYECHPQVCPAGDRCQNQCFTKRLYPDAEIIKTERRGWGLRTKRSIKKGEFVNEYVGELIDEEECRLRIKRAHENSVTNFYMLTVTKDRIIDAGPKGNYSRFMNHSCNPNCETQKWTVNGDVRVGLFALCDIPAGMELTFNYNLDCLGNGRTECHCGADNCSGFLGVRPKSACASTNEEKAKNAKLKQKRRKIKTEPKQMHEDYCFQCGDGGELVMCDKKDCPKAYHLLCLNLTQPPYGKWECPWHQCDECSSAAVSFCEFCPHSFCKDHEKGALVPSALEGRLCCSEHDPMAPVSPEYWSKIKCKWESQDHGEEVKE

KYSE-150 [3] = experiment: Antitumor activity against human KYSE-150 cells xenografted in BALB/c mouse assessed as reduction in tumor weight at 10 mg/kg, iv administered once at day 4 relative to control; format: functional, organism-based
Method in brief: (§1)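 Mice carrying subcutaneous KYSE-150 xenografts; dosing began day 4 after inoculation. Arms: vehicle (Solutol/ethanol/water 1:1:8 iv qd, plus saline iv once at day 4), inhibitor 500 mg/kg po qd, doxorubicin 10 mg/kg iv once at day 4, or the combination. Tumor area tracked (mean ± SEM); final tumor weight gives T/C; Dunn's method versus vehicle.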

Mus musculus [4] = experiment: Toxicity in human KYSE-150 cells xenografted BALB/c mouse assessed as body weight loss at 500 mg/kg, po administered qd in presence of doxorubicin relative to control; format: organism-based; settings: in vivo
Method in brief: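 Mice bore subcutaneous KYSE-150-derived tumor xenografts; dosing began day 4 after inoculation. Groups: vehicle (Solutol/ethanol/water 1:1:8 iv qd plus saline iv at day 4); compound 500 mg/kg po qd; doxorubicin 10 mg/kg iv once at day 4; combination. Treatment-related body weight loss was recorded.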

[5] = Aqueous solubility of the compound; format: physicochemical; settings: buffer
KYSE-150 cell line = experiment: Induction of apoptosis in human KYSE-150 cells assessed as caspase 3/7 activation up to 20 uM after 2 days by […]; format: functional, cell-based
[6] = biological target: Protein arginine N-methyltransferase 8 (Homo sapiens) (UniProt Q9NR22); experiment: Inhibition of PRMT8 (unknown origin) at 1 to 50 uM by scintillation proximity assay
Chain of Protein arginine N-methyltransferase 8 (Homo sapiens) (Q9NR22 2-394 limits assumed): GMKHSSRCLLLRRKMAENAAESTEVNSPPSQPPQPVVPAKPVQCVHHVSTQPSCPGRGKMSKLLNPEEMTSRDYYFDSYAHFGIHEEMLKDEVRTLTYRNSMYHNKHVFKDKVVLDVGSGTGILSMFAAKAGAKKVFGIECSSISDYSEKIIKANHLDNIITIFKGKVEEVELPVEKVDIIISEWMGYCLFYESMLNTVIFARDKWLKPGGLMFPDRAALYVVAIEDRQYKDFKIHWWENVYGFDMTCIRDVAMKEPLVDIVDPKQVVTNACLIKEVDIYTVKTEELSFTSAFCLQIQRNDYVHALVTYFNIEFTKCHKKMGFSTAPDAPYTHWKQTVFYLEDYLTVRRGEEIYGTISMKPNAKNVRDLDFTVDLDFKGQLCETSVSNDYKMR

[7] = Antitumor activity against human KYSE-150 cells xenografted in BALB/c mouse assessed as tumor growth relative to control at 500 mg/kg, po administered qd in presence of doxorubicin; format: functional; method in brief: as §1
Mus musculus [8] = experiment: In vivo inhibition of SMYD2 expressed in human KYSE-150 cells xenografted in BALB/c nude mouse assessed as suppression of AHNAK methylation at 10 mg/kg, po administered qd for 3 days by dot-blot analysis relative to untreated control; format: functional
Method in brief: (§2)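 Mice with subcutaneous KYSE-150 tumor xenografts dosed orally once daily for 3 days (vehicle PEG 400/water 8:2), n = 12 per group; tumors then harvested and AHNAK methylation measured ex vivo by dot blot with SY46 antibody; group means ± SD, Student's t test versus vehicle.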

[9] = biological target: Protein arginine N-methyltransferase 7 (Homo sapiens) (UniProt Q9NVM4); experiment: Inhibition of PRMT7 (unknown origin) at 1 to 50 uM by scintillation proximity assay
[10] = biological target: Histone-lysine N-methyltransferase EZH2 (Homo sapiens) (UniProt Q15910); experiment: Inhibition of EZH2 (unknown origin) at 1 to 50 uM by scintillation proximity assay
Chain of Histone-lysine N-methyltransferase EZH2 (Homo sapiens) (Q15910 whole entry, looked up): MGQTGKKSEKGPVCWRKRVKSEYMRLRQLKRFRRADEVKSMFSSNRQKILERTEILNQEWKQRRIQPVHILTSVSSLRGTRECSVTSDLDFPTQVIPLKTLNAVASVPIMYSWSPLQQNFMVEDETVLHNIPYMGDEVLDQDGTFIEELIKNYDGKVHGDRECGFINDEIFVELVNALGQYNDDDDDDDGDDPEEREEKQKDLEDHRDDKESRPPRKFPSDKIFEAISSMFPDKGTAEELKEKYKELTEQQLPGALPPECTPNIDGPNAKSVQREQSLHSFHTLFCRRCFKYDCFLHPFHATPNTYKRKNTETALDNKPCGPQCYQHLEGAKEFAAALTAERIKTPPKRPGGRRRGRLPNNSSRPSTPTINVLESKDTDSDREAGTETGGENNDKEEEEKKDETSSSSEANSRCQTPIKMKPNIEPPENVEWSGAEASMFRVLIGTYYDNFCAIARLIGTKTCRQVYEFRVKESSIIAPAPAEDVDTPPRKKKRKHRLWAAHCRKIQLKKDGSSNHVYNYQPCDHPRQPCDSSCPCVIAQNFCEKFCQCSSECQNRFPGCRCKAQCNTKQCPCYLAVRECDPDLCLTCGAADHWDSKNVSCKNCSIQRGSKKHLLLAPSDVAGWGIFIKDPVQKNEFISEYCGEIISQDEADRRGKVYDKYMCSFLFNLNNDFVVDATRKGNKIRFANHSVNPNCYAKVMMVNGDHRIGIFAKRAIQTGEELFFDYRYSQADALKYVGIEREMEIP

[11] = biological target: DNA (cytosine-5)-methyltransferase 1 (Homo sapiens) (UniProt P26358); experiment: Inhibition of DNMT1 (unknown origin) at 1 to 50 uM by scintillation proximity assay
U2OS = experiment: Induction of apoptosis in human U2OS cells assessed as caspase 3/7 activation up to 20 uM after 2 days by […]; format: functional, cell-based
[12] = biological target: DNMT3A2/3L complex (Homo sapiens) (UniProt Q9Y6K1+Q9UJW3); experiment: Inhibition of DNMT3A/3L (unknown origin) at 1 to 50 uM by TCA precipitation assay; format: protein-complex assay
Chain of DNMT3A2/3L complex (Homo sapiens) (Q9UJW3 whole entry, looked up): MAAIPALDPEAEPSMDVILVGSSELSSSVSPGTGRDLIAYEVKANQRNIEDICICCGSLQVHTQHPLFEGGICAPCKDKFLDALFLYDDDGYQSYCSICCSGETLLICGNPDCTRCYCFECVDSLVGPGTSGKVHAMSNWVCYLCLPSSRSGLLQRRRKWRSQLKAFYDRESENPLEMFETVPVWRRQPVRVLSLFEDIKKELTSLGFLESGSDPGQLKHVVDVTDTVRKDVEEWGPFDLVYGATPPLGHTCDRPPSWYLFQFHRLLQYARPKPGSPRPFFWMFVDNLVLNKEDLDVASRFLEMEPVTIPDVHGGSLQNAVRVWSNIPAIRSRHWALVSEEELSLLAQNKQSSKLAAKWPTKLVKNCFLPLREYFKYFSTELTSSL
Chain of DNMT3A2/3L complex (Homo sapiens) (Q9Y6K1 whole entry, looked up): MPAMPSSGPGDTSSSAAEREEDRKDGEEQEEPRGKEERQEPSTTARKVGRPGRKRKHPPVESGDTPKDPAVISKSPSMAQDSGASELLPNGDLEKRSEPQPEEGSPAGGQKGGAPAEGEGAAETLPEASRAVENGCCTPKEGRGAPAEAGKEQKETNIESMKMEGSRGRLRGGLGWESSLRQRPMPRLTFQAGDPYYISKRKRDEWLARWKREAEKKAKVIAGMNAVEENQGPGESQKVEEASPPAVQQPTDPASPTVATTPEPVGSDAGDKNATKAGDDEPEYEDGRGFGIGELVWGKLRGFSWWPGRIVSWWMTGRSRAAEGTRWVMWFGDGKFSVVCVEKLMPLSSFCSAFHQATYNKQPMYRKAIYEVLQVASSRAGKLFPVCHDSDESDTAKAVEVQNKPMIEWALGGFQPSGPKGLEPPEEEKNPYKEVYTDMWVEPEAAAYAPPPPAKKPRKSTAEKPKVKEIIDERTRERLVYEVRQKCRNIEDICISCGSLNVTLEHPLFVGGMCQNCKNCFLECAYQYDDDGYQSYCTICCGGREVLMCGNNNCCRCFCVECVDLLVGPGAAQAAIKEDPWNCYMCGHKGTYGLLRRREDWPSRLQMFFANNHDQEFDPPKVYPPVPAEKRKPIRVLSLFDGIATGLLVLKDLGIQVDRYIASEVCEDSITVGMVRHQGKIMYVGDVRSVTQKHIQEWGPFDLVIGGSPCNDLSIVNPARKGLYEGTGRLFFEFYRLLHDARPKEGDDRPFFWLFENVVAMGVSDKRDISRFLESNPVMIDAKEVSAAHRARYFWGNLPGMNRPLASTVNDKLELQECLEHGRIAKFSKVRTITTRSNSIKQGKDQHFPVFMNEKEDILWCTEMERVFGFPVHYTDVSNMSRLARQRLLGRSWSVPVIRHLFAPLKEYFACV

[13] = biological target: T1, N-lysine methyltransferase SMYD2 (Homo sapiens, UniProt Q9NRG4); settings: KYSE-150, 0.5 to 10 uM
T1 sequence (Q9NRG4 whole entry): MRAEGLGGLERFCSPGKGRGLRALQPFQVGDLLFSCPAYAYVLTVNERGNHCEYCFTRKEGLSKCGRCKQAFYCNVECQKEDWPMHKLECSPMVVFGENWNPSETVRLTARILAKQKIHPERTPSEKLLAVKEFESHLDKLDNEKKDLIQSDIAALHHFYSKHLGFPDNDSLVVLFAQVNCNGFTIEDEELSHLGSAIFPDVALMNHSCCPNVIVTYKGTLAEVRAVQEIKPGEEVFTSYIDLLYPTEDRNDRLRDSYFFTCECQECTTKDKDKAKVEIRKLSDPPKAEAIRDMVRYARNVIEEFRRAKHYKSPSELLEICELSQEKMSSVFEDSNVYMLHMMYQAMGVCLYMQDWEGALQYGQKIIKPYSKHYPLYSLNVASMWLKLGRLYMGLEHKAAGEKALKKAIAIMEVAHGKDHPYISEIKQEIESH

[14] = biological target: Histone-lysine N-methyltransferase SETD7 (Homo sapiens) (UniProt Q8WTS6); experiment: Inhibition of SETD7 (unknown origin) at 1 to 50 uM by scintillation proximity assay
Chain of Histone-lysine N-methyltransferase SETD7 (Homo sapiens) (Q8WTS6 whole entry): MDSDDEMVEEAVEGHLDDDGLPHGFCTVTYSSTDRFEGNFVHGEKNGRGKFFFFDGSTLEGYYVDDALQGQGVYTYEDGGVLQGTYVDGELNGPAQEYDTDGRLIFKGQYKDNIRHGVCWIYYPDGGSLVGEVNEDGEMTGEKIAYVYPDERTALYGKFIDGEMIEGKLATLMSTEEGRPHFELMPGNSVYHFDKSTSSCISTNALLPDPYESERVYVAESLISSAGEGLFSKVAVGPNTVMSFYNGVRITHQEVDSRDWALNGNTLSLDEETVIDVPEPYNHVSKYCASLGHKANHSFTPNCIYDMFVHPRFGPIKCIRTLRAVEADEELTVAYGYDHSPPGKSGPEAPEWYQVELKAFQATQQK

Mus musculus [15] = experiment: Time>IC50 for cellular methylation in mouse at 10 to 100 mg/kg, po qd
[16] = biological target: Histone-lysine N-methyltransferase, H3 lysine-36 specific (Homo sapiens) (UniProt Q96L73); experiment: Inhibition of NSD1 (unknown origin) at 1 to 50 uM by TCA precipitation assay
[17] = biological target: T1, N-lysine methyltransferase SMYD2; experiment: Binding affinity to SMYD2 (unknown origin) assessed as change in melting point at 100 uM by thermal shift assay
[18] = biological target: Histone-lysine N-methyltransferase EHMT2 (Homo sapiens) (UniProt Q96KQ7); experiment: Inhibition of G9A (unknown origin) at 1 to 50 uM by scintillation proximity assay
[19] = Blood clearance in rat at 0.4 mg/kg, iv bolus administration or 0.8 mg/kg, po by LC-MS/MS analysis; format: ADME, organism-based; settings: whole blood
[20] = Blood clearance in rat by LC/MS/MS analysis
Mus musculus [21] = experiment: In vivo inhibition of SMYD2 expressed in human KYSE-150 cells xenografted in BALB/c nude mouse assessed as suppression of AHNAK methylation at 70 mg/kg, po administered qd for 3 days by dot-blot analysis relative to untreated control; format: functional; method in brief: as §2
[22] = Effect on p53 protein levels in HEK293T cells by Western blot analysis; format: ADME, cell-based; settings: human, hek-293t
Hepatocyte = experiment: Clearance in rat hepatocytes at 1 uM measured up to 90 mins by LC-MS/MS analysis; format: ADME, cell-based
[23] = biological target: Protein N-lysine methyltransferase METTL21A (Homo sapiens) (UniProt Q8WXB1); experiment: Inhibition of METTL21A (unknown origin) at 1 to 50 uM by TCA precipitation assay
Chain of Protein N-lysine methyltransferase METTL21A (Homo sapiens) (Q8WXB1 whole entry): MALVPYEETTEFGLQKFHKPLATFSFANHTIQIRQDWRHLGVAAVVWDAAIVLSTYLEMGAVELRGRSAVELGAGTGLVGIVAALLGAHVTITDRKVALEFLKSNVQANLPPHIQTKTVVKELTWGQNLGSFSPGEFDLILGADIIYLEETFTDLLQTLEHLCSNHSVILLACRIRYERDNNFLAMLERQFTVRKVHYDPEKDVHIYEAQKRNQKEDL

KYSE-150 [24] = experiment: Antitumor activity against human KYSE-150 cells xenografted in BALB/c mouse assessed as reduction in tumor area at 500 mg/kg, po administered qd relative to control; format: functional, organism-based; method in brief: as §1
Mus musculus [25] = experiment: In vivo inhibition of SMYD2 expressed in human KYSE-150 cells xenografted in BALB/c nude mouse assessed as suppression of AHNAK methylation at 100 mg/kg, po administered qd for 3 days by dot-blot analysis relative to untreated control; format: functional; method in brief: as §2
MDA-MB-231 = experiment: Effect on AHNAK protein levels in human MDA-MB-231 cells at 6.3 to 2000 nM by Western blot analysis; format: ADME, cell-based; settings: mda-mb-231, 2 µM
Method in brief: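 MDA-MB231 cells overexpressing SMYD2 treated with inhibitor over a concentration series; Western blot probed for AHNAK methylation (SY46 antibody) and total AHNAK protein.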

Compound: CCN(C(=O)CO)[C@H]1CN(/C(=N\C#N)Nc2cccc(OC(F)F)c2)N=C1c1ccc(Cl)c(Cl)c1
- inhibition [1]: inactive
- Activity (A2780): inactive
- inhibition [2]: inactive
- Activity (KYSE-150 [3]): Active
- Activity (Mus musculus [4]): Non-toxic
- solubility [5]: 20 µg/mL (≈ 38.1 µM)
- Activity (KYSE-150 cell line): inactive
- inhibition [6]: inactive
- T/C [7]: 0.46
- T/C (Mus musculus [8]): 1
- inhibition [9]: inactive
- inhibition [10]: inactive
- inhibition [11]: inactive
- Activity (U2OS): inactive
- inhibition [12]: inactive
- inhibition [13]: Active
- inhibition [14]: inactive
- Time (Mus musculus [15]): 9 h
- inhibition [16]: inactive
- deltaTm [17]: 7.1 K
- inhibition [18]: inactive
- clearance [19]: 26.7 mL/min/kg
- clearance [20]: 26.7 mL/min/kg
- T/C (Mus musculus [21]): 0.73
- Activity [22]: Non-toxic
- CLH (Hepatocyte): 41.7 mL/min/kg
- inhibition [23]: inactive
- Activity (KYSE-150 [24]): inactive
- T/C (Mus musculus [25]): 0.43
- Activity (MDA-MB-231): Non-toxic
